Holding throughout (format): functional
Test [1] deals with Candida albicans. Briefly: Potentiation of fluconazole-induced antifungal activity against fluconazole-resistant Candida albicans 28A assessed as fluconazole MIC80 after 48 hrs by broth microdilution checkerboard method. In a few lines:
(§1)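 Checkerboard dose-response matrix on strain 28A with gradients of fluconazole and the test compound in RPMI 1640, read after 48 h at 35 °C. MIC80 is taken alone and in combination, and FICI is calculated. Synergy is FICI ≤0.5, indifference >0.5-4, and antagonism >4.0.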

Test [2] deals with Candida albicans. The test is described as follows: Synergistic antifungal activity against fluconazole-resistant Candida albicans 28A after 48 hrs in presence of fluconazole by broth microdilution checkerboard method. Summed up:
as §1
(In general: Broth dilution looks for growth in wells or tubes with falling amounts of substance.)

In test [3] the test system is Candida albicans. Briefly: Antifungal activity against Candida albicans SC5314 after 48 hrs by broth microdilution method. As to conditions: SC5314, 48 h. In a few lines: (§2)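 MIC80 read by broth microdilution, with fluconazole as the positive antifungal agent. Values are reported in µg/mL as means of three independent experiments. Strains: wild-type SC5314 and DSY654, which lacks the Cdr1 and Cdr2 efflux pumps.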

For test [4], the system named is Candida albicans. Briefly: Antifungal activity against fluconazole-resistant Candida albicans 28A after 48 hrs by broth microdilution method. In a few lines: (§3)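 Clinical fluconazole-resistant isolates tested in broth microdilution with the compound alone. The endpoint is MIC80, the lowest concentration giving 80% growth inhibition, in µg/mL.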
In test [5] the test system is Candida albicans. The test is described as follows: Antifungal activity against CDR1 and CDR2 efflux pump deficient Candida albicans DSY654 after 48 hrs by broth microdilution method. To be noted: DSY654, 48 h. Summed up: as §2
Test [6] relates to Candida albicans. The test is described as follows: Potentiation of fluconazole-induced antifungal activity against fluconazole-resistant Candida albicans 28A after 48 hrs by broth microdilution checkerboard method. In a few lines:
as §1

The subject of test [7] is Candida albicans. Briefly: Potentiation of fluconazole-induced antifungal activity against drug-resistant Candida albicans 28I after 48 hrs by broth microdilution checkerboard method. Summed up: (§4)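 Broth microdilution checkerboard of fluconazole crossed with the test compound against clinical FLC-resistant isolates. MIC80 is read for each agent alone and in combination, and FICI is calculated. Synergy is FICI ≤0.5, indifference >0.5-4, and antagonism >4.0.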

Test [8] relates to Candida albicans. Briefly: Antifungal activity against drug-resistant Candida albicans 28I after 48 hrs by broth microdilution method. Summed up: as §3
Test [9] relates to Candida albicans. Briefly: Synergistic antifungal activity against drug-resistant Candida albicans 28J after 48 hrs in presence of fluconazole by broth microdilution checkerboard method. In a few lines:
as §4

In test [10] the test system is Candida albicans. The test is described as follows: Antifungal activity against drug-resistant Candida albicans 28J after 48 hrs by broth microdilution method. Summed up:
as §3

In test [11] the test system is Candida albicans. The test is described as follows: Potentiation of fluconazole-induced antifungal activity against drug-resistant Candida albicans 28J assessed as fluconazole MIC80 after 48 hrs by broth microdilution checkerboard method. Summed up: as §4
Test [12] concerns Candida albicans. Briefly: Synergistic antifungal activity against drug-resistant Candida albicans 28I after 48 hrs in presence of fluconazole by broth microdilution checkerboard method. In a few lines: as §4
Test [13] concerns Candida albicans. Briefly: Potentiation of fluconazole-induced antifungal activity against drug-resistant Candida albicans 28I assessed as fluconazole MIC80 after 48 hrs by broth microdilution checkerboard method. Summed up:
as §4

Test [14] deals with Candida albicans. The test is described as follows: Potentiation of fluconazole-induced antifungal activity against drug-resistant Candida albicans 28J after 48 hrs by broth microdilution checkerboard method. In a few lines:
as §4

In brackets after ≈: the same amount, converted by molar mass.

`COc1ccc(-c2cnn(-c3ccccc3)c2-c2c(O)cc(OC)cc2OC)cc1`: the MIC80 in test [1], in [2], in test [3], in [4] and in test [5] was greater than 128 mg/L throughout. Further, the “fractional inhibitory concentration index (FICI)” value in test [6] turned out to be 2.
Consider `COc1ccc(-c2cc(-c3ccccc3)nn2CCO)c(O)c1OC`, for which the MIC80 in [1], in [2], in test [3], in test [4] and in test [5] was greater than 128 mg/L each time. In addition, the “fractional inhibitory concentration index (FICI)” value in test [6] was determined as 2.
Turning to `OCCn1cc(-c2ccc(O)cc2)c(-c2ccc(O)c(C3OC(CO)C(O)C(O)C3O)c2O)n1` (configuration not stated), the MIC80 in [1], in [2], in [3], in test [4] and in test [5] was greater than 128 mg/L each time. Moreover, in [6], the “fractional inhibitory concentration index (FICI)” value came to 2.
Turning to `COc1cc(O)c(-c2cc(-c3ccccc3)nn2-c2ccccc2)c(OC)c1`, the MIC80 in [1], in test [2], in [3], in test [4] and in test [5] was greater than 128 mg/L each time. Moreover, in test [6], the “fractional inhibitory concentration index (FICI)” value came out at 2.
`COc1ccc(-n2nc(-c3ccccc3)cc2-c2ccc(OC)c(OC)c2O)cc1`: the MIC80 (in general, an inhibitory concentration at the 80% level, which refers to growth in some studies and to a panel of isolates in others) in [1] is greater than 128 mg/L; in test [2], greater than 128 mg/L; in test [3] it was greater than 128 mg/L; in [4], greater than 128 mg/L; in [5] it was 8 mg/L (≈ 19.9 µM). Moreover, in test [6], the “fractional inhibitory concentration index (FICI)” value was 2.
As to `COc1ccc(-n2nc(-c3ccccc3)cc2-c2c(O)cc(OC)c(OC)c2OC)cc1`, the MIC80 in test [1] was greater than 128 mg/L; in test [2] it was greater than 128 mg/L; in [3] it was greater than 128 mg/L; in [4] it was greater than 128 mg/L; in [5] it was 4 mg/L (≈ 9.25 µM). The “fractional inhibitory concentration index (FICI)” value in test [6] stood at 2.
Regarding `OCCn1ncc(-c2ccc(O)cc2)c1-c1ccc(O)c(C2OC(CO)C(O)C(O)C2O)c1O` (configuration not stated), the MIC80 in [1], in test [2], in test [3], in test [4] and in [5] was greater than 128 mg/L throughout. Also, the “fractional inhibitory concentration index (FICI)” value in test [6] is reported as 2.
Consider `COc1cc(O)c(-c2cc(-c3ccccc3)n(CCO)n2)c(OC)c1`, for which the MIC80 in test [1] is 2 mg/L; in test [2] it was 32 mg/L; in test [3], greater than 128 mg/L; in test [4], greater than 128 mg/L; in test [5], 4 mg/L (≈ 11.8 µM). Also, in test [6], the “fractional inhibitory concentration index (FICI)” value came to 0.266.
As for `CCn1cc(-c2ccc(O)cc2)c(-c2ccc(O)c(C3OC(CO)C(O)C(O)C3O)c2O)n1` (configuration not stated), the MIC80 in [1], in test [2], in test [3], in [4] and in [5] was greater than 128 mg/L in each case. Besides, the “fractional inhibitory concentration index (FICI)” value in test [6] was 2.
For `COc1cc(O)c(-c2cc(-c3ccccc3)n[nH]2)c(OC)c1`, the MIC80 is 0.25 mg/L in test [1]; 8 mg/L in [2]; 32 mg/L (≈ 108 µM) in test [8]; 8 mg/L (≈ 27 µM) in [3]; 8 mg/L in test [9]; 32 mg/L (≈ 108 µM) in test [10]. Moreover, the MIC80 in test [11] stood at 0.5 mg/L; in test [4], 32 mg/L (≈ 108 µM); in test [12], 8 mg/L; in test [5], 1 mg/L (≈ 3.37 µM); in test [13], 0.25 mg/L. Also, the entries for the “fractional inhibitory concentration index (FICI)” value in test [7], in test [6] and in [14] were 0.252, 0.252 and 0.254, respectively.
For the compound `COc1ccc(-n2nc(-c3c(O)cc(OC)c(OC)c3OC)cc2-c2ccccc2)cc1`, the MIC80 in test [1], in [2], in test [3], in [4] and in [5] was greater than 128 mg/L in each case. For the same compound, the “fractional inhibitory concentration index (FICI)” value in test [6] turned out to be 2.
Take `COc1ccc(-c2cn(-c3ccccc3)nc2-c2c(O)cc(OC)cc2OC)cc1`: the MIC80 in test [1], in test [2], in test [3], in test [4] and in [5] was greater than 128 mg/L in each case. The “fractional inhibitory concentration index (FICI)” value in test [6] was 2.
Turning to `COc1cc(O)c(-c2cc(-c3ccccc3)nn2-c2ccccc2)c(OC)c1OC`, the MIC80 in [1], in test [2], in [3], in test [4] and in test [5] was greater than 128 mg/L throughout. Moreover, the “fractional inhibitory concentration index (FICI)” value in [6] is reported as 2.
Regarding `COc1cc(O)c(-c2cc(-c3ccccc3)n(-c3ccccc3)n2)c(OC)c1OC`, the MIC80 in [1], in test [2], in test [3], in test [4] and in test [5] was greater than 128 mg/L in each case. Also, the “fractional inhibitory concentration index (FICI)” value in test [6] worked out at 2.
Consider `OC(Cn1cncn1)(Cn1cncn1)c1ccc(F)cc1F` [FLUCONAZOLE], for which the MIC80 in test [8] is greater than 128 mg/L; in test [3] it was 2 mg/L (≈ 6.53 µM); in [10], greater than 128 mg/L; in test [4], greater than 128 mg/L; in test [5], 0.25 mg/L (≈ 0.816 µM).
